Laboratory results taken from ChEMBL document CHEMBL1667724, “Landomycins P-W, cytotoxic angucyclines from Streptomyces cyanogenus S-136” (J Nat Prod, 2011).

Columns and labels:
MCF7 = assay: Cytotoxicity against ER-positive human MCF7 cells after 24 hrs by trypan blue staining; type: functional, cell-based
In short: (§1)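 Cells grown in DMEM; 50 × 10^3 cells per well seeded and left to attach overnight, then medium replaced with fresh medium containing a range of compound concentrations for 24 hours at 37 °C. Adherent plus floating cells pooled, resuspended in PBS, and stained with 0.4% trypan blue for 3 min. Live and dead cells counted on a hemocytometer. IC50 taken from dose-response curves as the mean of three experiments. Ethanol served as positive control and untreated medium as negative control.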

[1] = Cytotoxicity against ER-refractory human MDA231 cells after 24 hrs by trypan blue staining; type: functional, cell-based; settings: MDA-MB-231, 24 h; in short: as §1
[2] = Homo sapiens, MCF7, 24 h, read-out: IC50

SMILES	IC50 (MCF7; mcf7)	IC50 [1] [nM]	IC50 (MCF7; [2]) [nM]
Cc1cc(O)c2c3c(ccc2c1)C(=O)c1c(O[C@H]2C[C@@H](O)[C@H](O[C@H]4C[C@@H](O[C@H]5CC[C@H](O)[C@H](C)O5)[C@H](O)[C@@H](C)O4)[C@@H](C)O2)cccc1C3=O [LANDOMYCIN P]	Not Active	3550	–
Cc1cc(O)c2c3c(ccc2c1)C(=O)c1c(O[C@H]2C[C@@H](O)[C@H](O[C@H]4C[C@@H](O)[C@H](O)[C@@H](C)O4)[C@@H](C)O2)ccc(O)c1C3=O [LANDOMYCIN R]	Not Active	1700	–
Cc1cc(O)c2c(c1)C[C@@H](O)C1=C2C(=O)c2c(O)ccc(O[C@H]3C[C@@H](O)[C@H](O[C@H]4C[C@@H](O[C@H]5CC[C@H](O[C@H]6C[C@@H](O)[C@H](O[C@H]7C[C@@H](O[C@H]8CC[C@H](O)[C@H](C)O8)[C@H](O)[C@@H](C)O7)[C@@H](C)O6)[C@H](C)O5)[C@H](O)[C@@H](C)O4)[C@@H](C)O3)c2C1=O [LANDOMYCIN A]	–	1400	2500
Cc1cc(O)c2c(c1)C[C@@H](O)C1=C2C(=O)c2c(O)ccc(O)c2C1=O [LANDOMYCINONE]	–	1400	2100
Cc1cc(O)c2c(c1)C[C@@H](O)C1=C2C(=O)c2c(O)ccc(O[C@H]3C[C@@H](O)[C@H](O[C@H]4C[C@@H](O)[C@H](O)[C@@H](C)O4)[C@@H](C)O3)c2C1=O [LANDOMYCIN D]	–	1750	7600
Cc1cc(O)c2c3c(ccc2c1)C(=O)c1c(O[C@H]2C[C@@H](O)[C@H](O[C@H]4C[C@@H](O[C@H]5CC[C@H](O)[C@H](C)O5)[C@H](O)[C@@H](C)O4)[C@@H](C)O2)ccc(O)c1C3=O [LANDOMYCIN Q]	Not Active	3850	–
Cc1cc(O)c2c(c1)C[C@@H](O)C1=C2C(=O)c2cccc(O[C@H]3C[C@@H](O)[C@H](O[C@H]4C[C@@H](O[C@H]5CC[C@H](O[C@H]6C[C@@H](O)[C@H](O[C@H]7C[C@@H](O[C@H]8CC[C@H](O)[C@H](C)O8)[C@H](O)[C@@H](C)O7)[C@@H](C)O6)[C@H](C)O5)[C@H](O)[C@@H](C)O4)[C@@H](C)O3)c2C1=O [LANDOMYCIN S]	–	1500	6700
Cc1cc(O)c2c(c1)C[C@@H](O)C1=C2C(=O)c2cccc(O[C@H]3C[C@@H](O)[C@H](O[C@H]4C[C@@H](O[C@H]5CC[C@H](O[C@H]6C[C@@H](O)[C@H](O[C@H]7C[C@@H](O)[C@H](O)[C@@H](C)O7)[C@@H](C)O6)[C@H](C)O5)[C@H](O)[C@@H](C)O4)[C@@H](C)O3)c2C1=O [LANDOMYCIN V]	–	1500	6100
Cc1cc(O)c2c3c(ccc2c1)C(=O)c1c(O)cccc1C3=O [TETRANGULOL]	Not Active	1500	–
Cc1cc(O)c2c3c(ccc2c1)C(=O)c1c(O)ccc(O)c1C3=O [ANHYDROLANDOMYCINONE]	–	2000	1800
Cc1cc(O)c2c3c(ccc2c1)C(=O)c1c(O[C@H]2C[C@@H](O)[C@H](O[C@H]4C[C@@H](O[C@H]5CC[C@H](O[C@H]6C[C@@H](O)[C@H](O[C@H]7C[C@@H](O[C@H]8CC[C@H](O)[C@H](C)O8)[C@H](O)[C@@H](C)O7)[C@@H](C)O6)[C@H](C)O5)[C@H](O)[C@@H](C)O4)[C@@H](C)O2)ccc(O)c1C3=O [LANDOMYCIN U]	–	7300	2100
Cc1cc(O)c2c3c(ccc2c1)C(=O)c1c(O[C@H]2C[C@@H](O)[C@H](O[C@H]4C[C@@H](O)[C@H](O)[C@@H](C)O4)[C@@H](C)O2)cccc1C3=O [LANDOMYCIN O]	Not Active	3550	–
Cc1cc(O)c2c(c1)C[C@@H](O)C1=C2C(=O)c2c(O)ccc(O[C@H]3C[C@@H](O)[C@H](O[C@H]4C[C@@H](O[C@H]5CC[C@H](O[C@H]6C[C@@H](O)[C@H](O[C@H]7C[C@@H](O)[C@H](O)[C@@H](C)O7)[C@@H](C)O6)[C@H](C)O5)[C@H](O)[C@@H](C)O4)[C@@H](C)O3)c2C1=O [LANDOMYCIN B]	–	1800	4250
C[C@]1(O)CC(=O)c2c(ccc3c2C(=O)c2cccc(O)c2C3=O)C1 [TETRANGOMYCIN]	Not Active	1550	–
Cc1cc(O)c2c3c(ccc2c1)C(=O)c1c(O[C@H]2C[C@@H](O)[C@H](O[C@H]4C[C@@H](O[C@H]5CC[C@H](O[C@H]6C[C@@H](O)[C@H](O[C@H]7C[C@@H](O[C@H]8CC[C@H](O)[C@H](C)O8)[C@H](O)[C@@H](C)O7)[C@@H](C)O6)[C@H](C)O5)[C@H](O)[C@@H](C)O4)[C@@H](C)O2)cccc1C3=O [LANDOMYCIN T]	Not Active	1850	–
Cc1cc(O)c2c3c(ccc2c1)C(=O)c1c(O[C@H]2C[C@@H](O)[C@H](O[C@H]4C[C@@H](O[C@H]5CC[C@H](O[C@H]6C[C@@H](O)[C@H](O[C@H]7C[C@@H](O)[C@H](O)[C@@H](C)O7)[C@@H](C)O6)[C@H](C)O5)[C@H](O)[C@@H](C)O4)[C@@H](C)O2)cccc1C3=O [LANDOMYCIN M]	–	1900	7100
Cc1cc(O)c2c3c(ccc2c1)C(=O)c1c(O[C@H]2C[C@@H](O)[C@H](O[C@H]4C[C@@H](O[C@H]5CC[C@H](O[C@H]6C[C@@H](O)[C@H](O[C@H]7C[C@@H](O)[C@H](O)[C@@H](C)O7)[C@@H](C)O6)[C@H](C)O5)[C@H](O)[C@@H](C)O4)[C@@H](C)O2)ccc(O)c1C3=O [LANDOMYCIN W]	–	2650	6900
Cc1cc(O)c2c(c1)C[C@@H](O)C1=C2C(=O)c2cccc(O[C@H]3C[C@@H](O)[C@H](O[C@H]4C[C@@H](O)[C@H](O)[C@@H](C)O4)[C@@H](C)O3)c2C1=O [LANDOMYCIN F]	Not Active	1800	–
